In PubChem BioAssay:
Records with an inconclusive call do not appear.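 How the source made its calls, unless noted: active means RAM network inhibition above 8.4% in each of two replicates, 3 SD over the compound average; inconclusive means above 8.4% inhibition in only one replicate; inactive means 8.4% inhibition or less in each replicate.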

Assays:
[1] = OD615 S. cerevisiae growth inhibition, permissive medium, pilot counter-assay, permissive growth control for S. cerevisiae lifespan shortening project (AID 705;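 active means growth inhibition above 25% in both replicates, a cutoff set 3 SD above the mean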); conditions: OD615, 24 h, at 10 µM, active compounds read high
Procedure, shortened: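 System: Engineered DeaD yeast | Buffer or medium: SC raffinose/galactose permissive medium | Incubation: Cells pre-grown 4 h, then 24 h compound exposure, 30 °C humidified | Measured by: Absorbance (optical density) at 615 nm | Read-out: Reduction in yeast growth (OD615)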

[2] = Restrictive medium S. cerevisiae growth inhibition, OD615, pilot screen of yeast lifespan reduction project, restrictive growth control (AID 706;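 active means growth inhibition above a set limit, 3 SD over mean compound inhibition, in both replicates, cut at about 43% in these data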;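 further: modified DeaD lifespan yeast strain shifted to restrictive glucose medium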); conditions: OD615, 48 h, at 10 µM, active compounds read high
Procedure, shortened: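 Material: modified S. cerevisiae; Medium: glucose-based CSMM-D restrictive medium; Compound dosing: one concentration, 10 µM final, 0.25% DMSO; Incubation: 48 h compound exposure at 30 °C; Measured by: OD615.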

[3] = viability gain of MRP-1-high H69AR cells under doxorubicin, pilot screen, MRP-1 activator project, CellTiter-Glo, duplicate (AID 807;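 active means viability increase at or above a cutoff of the median across tested compounds plus 3 SD, cut at about 8.5% in these data, passing the limit was not always enough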;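 further: compound pretreatment 18-22 h then 72 h combined with doxorubicin; 0% = doxorubicin alone and 100% = vehicle without doxorubicin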); conditions: H69AR viability with doxorubicin, CellTiter-Glo luminescence; at 10 µM; active compounds read high
[4] = growth suppression of beta-catenin knockout HCT116, pilot screen, human colon tumor cells (AID 823;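 active means cell viability at or below a set limit in both duplicate runs, the limit being the all-compound median minus 4 SD, cut at about 23% in these data, passing the limit was not always enough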;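 further: 0% = wells killed by 20 µM Hyamine and 100% = untreated DMSO cell wells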); conditions: CellTiter-Glo, 60 h, at 10 µM, active compounds read low
[5] = inhibitors of the yeast RAM network, pilot screen, dse1pr::URA3 reporter, 5-FOA selection (AID 869;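 active means inhibition over a set limit, the all-compound mean plus 3 SD, in both replicate runs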;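 further: 0% = DMSO wells with no growth and 100% = 10 µM 1-NA-PP1 with full growth; RAM network block rescues cells from 5-FOA so hits raise OD615 growth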); conditions: S. cerevisiae dse1pr::URA3 5-FOA growth, OD615, 2 d; at 10 µM; active compounds read high; strain carries analog-sensitive mutant Cbk1 kinase
[6] = RAM signaling pathway blockade in yeast – S. cerevisiae, Pdr1DBD-CYC8 efflux-inhibited sensitized strain, primary screen (AID 1298);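 further: 0% = DMSO untreated cells without growth and 100% = 10 µM 1-NA-PP1 full growth; higher means more yeast growth rescued from 5-FOA killing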; conditions: S. cerevisiae cbk1-as DSE1-URA3 strain, 5-FOA growth OD615, 2 d; at 50 µM; active compounds read high

CCOC(=O)N1CCN(C(=O)CNS(=O)(=O)c2cccs2)CC1
inactive: growth inhibition [1] 7.6% | growth inhibition [2] 1.46% | viability increase [3] -2.69% | viability [4] 93.3% | inhibition [5] 0.785% | RAM network inhibition [6] 2.76%

CCCn1cc(S(=O)(=O)CC(=O)N2CCc3ccccc32)c2ccccc21
inactive: growth inhibition [1] -14.9% | growth inhibition [2] -8.48% | viability increase [3] -5.64% | viability [4] 96.9% | inhibition [5] 4.21% | RAM network inhibition [6] 5.15%

Cc1ccc(-c2nc(S(=O)(=O)c3ccc(F)cc3)c(SCC(=O)NCC3CCCO3)o2)cc1 (stereo not given)
inactive: growth inhibition [1] -6.27% | growth inhibition [2] 1.93% | viability increase [3] -6.02% | viability [4] 93.6% | inhibition [5] 0.14% | RAM network inhibition [6] 0.57%

c1nc(NCCN2CCOCC2)c2sc3nc(N4CCOCC4)c4c(c3c2n1)CCC4
inactive: growth inhibition [1] -7.6% | growth inhibition [2] 6.11% | viability increase [3] -6.1% | viability [4] 84.8% | inhibition [5] 2.26% | RAM network inhibition [6] 8.21%

Cc1ccc(S(=O)(=O)N2CCC(C(=O)N[C@@H](C)C(=O)NCC3CCCO3)CC2)cc1 (stereo not given in full)
inactive: growth inhibition [1] -19.6% | growth inhibition [2] -9.68% | viability increase [3] -2.65% | viability [4] 97% | inhibition [5] 2.1% | RAM network inhibition [6] -0.73%

CCOCCCNC(=O)C1CCC(CNS(=O)(=O)c2ccc(F)cc2)CC1 (stereo not given)
inactive: growth inhibition [1] -7.63% | growth inhibition [2] 6.36% | viability increase [3] -2.28% | viability [4] 95.5% | inhibition [5] 1.19% | RAM network inhibition [6] 7.28%

CC1(C)Cc2c(sc3c2c(=N)n(Cc2ccco2)c(=O)n3Cc2ccc(F)cc2)CO1
inactive: growth inhibition [1] -14.4% | growth inhibition [2] -4.37% | viability increase [3] -6.4% | viability [4] 56.5% | inhibition [5] 1.44% | RAM network inhibition [6] 6.85%

CCOC(=O)Nc1cc(C(=O)OCC)c(C)nc1C
inactive: growth inhibition [1] -8.02% | growth inhibition [2] -10% | viability increase [3] -1.85% | viability [4] 98.7% | inhibition [5] 1.25% | RAM network inhibition [6] 0.73%

COc1ccc(N2CC(O)=C(c3nc(C)cs3)C2=N)cc1
inactive: growth inhibition [1] 8.87% | growth inhibition [2] 5.31% | viability increase [3] -4.67% | viability [4] 96.7% | inhibition [5] 1.6% | RAM network inhibition [6] 3.27%

COc1cc(C2/C(=C(\O)c3cc(C)ccc3C)C(=O)C(=O)N2CCN(C)C)ccc1O (stereo not given)
inactive: growth inhibition [1] -21.2% | growth inhibition [2] -6.28% | viability increase [3] -1.94% | viability [4] 100% | inhibition [5] 1.94% | RAM network inhibition [6] 10.3%

Cc1nn(CCO)c(C)c1Oc1ccccc1O
inactive: growth inhibition [1] 6.79% | growth inhibition [2] 4.62% | viability increase [3] -1.47% | viability [4] 102% | inhibition [5] 1.96% | RAM network inhibition [6] 1.86%

C=C(C)Cn1c(CCCNC(=O)CCC)nc2ccccc21
inactive: growth inhibition [1] -14.9% | growth inhibition [2] 7.12% | viability increase [3] -0.37% | viability [4] 94.7% | inhibition [5] -0.295% | RAM network inhibition [6] 1.57%

CCCSc1nc(N)c2c3c(sc2n1)CN(C)CC3
inactive: growth inhibition [1] -25% | growth inhibition [2] -3.27% | viability increase [3] -2.7% | viability [4] 80.9% | inhibition [5] 1.02% | RAM network inhibition [6] 6.8%

COC(=O)CCC(=O)Oc1ccc(OC(=O)CCC(=O)OC)cc1
inactive: growth inhibition [1] 7.12% | growth inhibition [2] 2.51% | viability increase [3] -4.94% | viability [4] 72.9% | inhibition [5] 1.48% | RAM network inhibition [6] 0.94%

COc1ccc(N2CCN(C(=O)Cn3c(=O)[nH]c4ccsc4c3=O)CC2)cc1
inactive: growth inhibition [1] -15.3% | growth inhibition [2] -12.4% | viability increase [3] -3.44% | viability [4] 99.7% | inhibition [5] 0.99% | RAM network inhibition [6] 3.59%

Cc1ccccc1Cn1cc(S(=O)(=O)CC(=O)Nc2nccs2)c2ccccc21
inactive: growth inhibition [1] -30.2% | growth inhibition [2] 6.15% | viability increase [3] -5.34% | viability [4] 70.4% | inhibition [5] 4.8% | RAM network inhibition [6] 8.89%

CC(C)c1nc2sc3c(SCC(=O)NCc4ccco4)ncnc3c2c2c1CCC2
inactive: growth inhibition [1] -6.53% | growth inhibition [2] -1.46% | viability increase [3] -5.63% | viability [4] 91.7% | inhibition [5] 1.31% | RAM network inhibition [6] 5.66%

O=c1[nH]c2ccc(S(=O)(=O)N3CCN(c4ccccc4F)CC3)cc2s1
inactive: growth inhibition [1] -19.3% | growth inhibition [2] -7.76% | viability increase [3] -4.17% | viability [4] 93.3% | inhibition [5] 0.75% | RAM network inhibition [6] 4.21%

CC1(C)Cc2nc3sc4c(=O)n(CC(=O)NCc5ccco5)cnc4c3cc2CO1
inactive: growth inhibition [1] -8.59% | growth inhibition [2] 7.79% | viability increase [3] -5.22% | viability [4] 40.5% | inhibition [5] 0.68% | RAM network inhibition [6] 4.21%

Cc1ccc(OCCCC(=O)Nc2nncs2)cc1
inactive: growth inhibition [1] -9.25% | growth inhibition [2] -13.4% | viability increase [3] 0.75% | viability [4] 105% | inhibition [5] 1.92% | RAM network inhibition [6] 1.98%

O=C(Nc1nnc(-c2ccc3c(c2)CCCC3)o1)c1ccccc1Cl
inactive: growth inhibition [1] -7.88% | growth inhibition [2] 18.4% | viability increase [3] -4.31% | viability [4] 34.6% | inhibition [5] 2.51% | RAM network inhibition [6] 4.48%

O=C(Cn1c(=O)sc2ccccc21)Nc1ccc2c(c1)OCCO2
inactive: growth inhibition [1] -22.9% | growth inhibition [2] -7.4% | viability increase [3] -4.54% | viability [4] 93.9% | inhibition [5] 1.6% | RAM network inhibition [6] 6.6%

CCCCC(NC(C)=O)c1nc2ccccc2n1CCCC (stereo not given)
inactive: growth inhibition [1] -16.8% | growth inhibition [2] -12.2% | viability increase [3] -4.34% | viability [4] 86.6% | inhibition [5] 1.69% | RAM network inhibition [6] 4.56%

CCOC(=O)C1=C(N)OC2=C(C(=O)CCC2)C1c1cccnc1 (stereo not given)
inactive: growth inhibition [1] -6.66% | growth inhibition [2] 4.47% | viability increase [3] -2.49% | viability [4] 104% | inhibition [5] 1.22% | RAM network inhibition [6] 2.44%

Cc1ccc(N=C2SCCCN2C(=O)c2ccco2)cc1Cl
inactive: growth inhibition [1] -10.1% | growth inhibition [2] 4.65% | viability increase [3] -5.58% | viability [4] 87.6% | inhibition [5] 0.575% | RAM network inhibition [6] 0.78%

COc1cc(C2C(C(=O)c3ccco3)=C(O)C(=O)N2CCc2ccccc2)ccc1O (stereo not given)
inactive: growth inhibition [1] -1.96% | growth inhibition [2] -3.74% | viability increase [3] -3.47% | viability [4] 95.8% | inhibition [5] 0.735% | RAM network inhibition [6] -0.31%

COCCCNC(=O)c1ccc(Cn2c(=O)[nH]c3ccccc3c2=O)cc1
inactive: growth inhibition [1] -10.2% | growth inhibition [2] -0.91% | viability increase [3] -5.59% | viability [4] 34.9% | inhibition [5] 1.89% | RAM network inhibition [6] 5.69%

C=CCNC(=O)c1ccc2c(c1)nnn2C
inactive: growth inhibition [1] -16% | growth inhibition [2] -12.7% | viability increase [3] -0.65% | viability [4] 103% | inhibition [5] 2.63% | RAM network inhibition [6] 4.93%

CCOc1cc(C2C(C(=O)c3ccco3)=C(O)C(=O)N2CCc2ccccc2)ccc1O (stereo not given)
inactive: growth inhibition [1] -35.8% | growth inhibition [2] -4.2% | viability increase [3] -1.77% | viability [4] 97.2% | inhibition [5] 4.93% | RAM network inhibition [6] 4.16%

CCN1CCN(c2nc(SC)nc3sc4c(c23)CC(C)(C)OC4)CC1
inactive: growth inhibition [1] -15.9% | growth inhibition [2] -8.5% | viability increase [3] -5.96% | viability [4] 66.9% | inhibition [5] 1.39% | RAM network inhibition [6] 2.09%

N#Cc1c(-c2ccccc2)cc(-c2ccco2)c(C#N)c1N
inactive: growth inhibition [1] -21.9% | growth inhibition [2] -10.5% | viability increase [3] -7.79% | viability [4] 38.5% | inhibition [5] 1.86% | RAM network inhibition [6] 8.41%

CCOc1ccc(-n2c(SCC(=O)Nc3ccc4c(c3)OCCO4)nc3c(c2=O)SCC3)cc1
inactive: growth inhibition [1] -12.9% | growth inhibition [2] -5.05% | viability increase [3] -2.09% | viability [4] 84.1% | inhibition [5] 3.17% | RAM network inhibition [6] 9.35%

CCCCCn1c(CNC(=O)COC)nc2ccccc21
inactive: growth inhibition [1] -2.62% | growth inhibition [2] -2.4% | viability increase [3] -2.9% | viability [4] 95.4% | inhibition [5] 0.855% | RAM network inhibition [6] 2.97%

COc1ccc2c(c1)SC1=NCCS(=O)(=O)N12
inactive: growth inhibition [1] -7.75% | growth inhibition [2] -10.4% | viability increase [3] -2.86% | viability [4] 105% | inhibition [5] 0.315% | RAM network inhibition [6] 4.32%

Cc1cc(NC(=O)Cn2c(=O)n(Cc3ccccc3)c(=O)c3ccccc32)no1
inactive: growth inhibition [1] -5.91% | growth inhibition [2] -24.7% | viability increase [3] -5.98% | viability [4] 51.5% | inhibition [5] 1.32% | RAM network inhibition [6] 6.47%

Cc1ccc(S(=O)(=O)c2nc(-c3cccs3)oc2SCC(N)=O)cc1
inactive: growth inhibition [1] -8.57% | growth inhibition [2] 10.4% | viability increase [3] -2.87% | viability [4] 106% | inhibition [5] -0.475% | RAM network inhibition [6] 3.22%

CSc1nnc(C2CCCN2)n1C (stereo not given)
inactive: growth inhibition [1] -16.9% | growth inhibition [2] -7.04% | viability increase [3] -0.51% | viability [4] 90.9% | inhibition [5] 2.88% | RAM network inhibition [6] -0.16%

CC1(C)Cc2c(sc3c2c(=N)n(Cc2ccco2)c(=O)n3CC(=O)Nc2cccc(Cl)c2)CO1
inactive: growth inhibition [1] -9.23% | growth inhibition [2] -8.69% | viability increase [3] -6.27% | viability [4] 75% | inhibition [5] 3.25% | RAM network inhibition [6] 5.15%

Cc1cc(C)c(S(=O)(=O)NCC2CCC(C(=O)NCCCN3CCOCC3)CC2)c(C)c1 (stereo not given)
inactive: growth inhibition [1] -6.14% | growth inhibition [2] 7.86% | viability increase [3] -3.2% | viability [4] 81.3% | inhibition [5] 0.675% | RAM network inhibition [6] -0.63%

Cc1cccc(NC(=O)Cn2cnc3c(cnn3-c3ccc(F)cc3)c2=O)c1C
inactive: growth inhibition [1] -1.04% | growth inhibition [2] -2.65% | viability increase [3] -8.31% | viability [4] 29.6% | inhibition [5] 0.735% | RAM network inhibition [6] 2.47%
